Laboratory results: ChEMBL document CHEMBL1123505, “Synthesis, structure, and antitumor activity of N-salicyloyl-N'-(2-furylthiocarbonyl)hydrazine and its copper(II) complex” (1986)
Several values for one entry are separate records, joined by “and”; a condition that tells them apart may be missing. Equal entries are not always repeated.

What was measured:
Mus musculus [1] = experiment: Antitumor activity against fibrosarcoma infected mice at the dosage of 10 mg/kg (ip) and expressed as no. of mice injected; T/C= 8/8; format: functional, organism-based; design: dose 10 mg/kg
Mus musculus [2] = experiment: Antitumor activity against fibrosarcoma infected mice at the dosage of 10 mg/kg (sc) and expressed as no. of mice injected; T/C= 8/7; format: functional
Mus musculus [3] = experiment: Antitumor activity against fibrosarcoma infected mice at the dosage of 25 mg/kg (ip) and expressed as no. of mice injected; T/C= 7/7; format: functional, organism-based; design: dose 25 mg/kg
Mus musculus [4] = experiment: Antitumor activity against fibrosarcoma infected mice at the dosage of 25 mg/kg (sc) and expressed as no. of mice injected; T/C= 8/6; format: functional, organism-based; design: dose 25 mg/kg
Mus musculus [5] = experiment: Antitumor activity against fibrosarcoma infected mice at the dosage of 50 mg/kg (ip) and expressed as no. of mice injected; T/C= 10/6; format: functional, organism-based; design: dose 50 mg/kg
Mus musculus [6] = experiment: Antitumor activity against fibrosarcoma infected mice at the dosage of 5 mg/kg (ip) and expressed as no. of mice injected; T/C= 8/8; format: functional, organism-based; design: dose 5 mg/kg
Mus musculus [7] = experiment: Antitumor activity against fibrosarcoma infected mice at the dosage of 5 mg/kg (sc) and expressed as no. of mice injected; T/C= 6/6; format: functional, organism-based; design: dose 5 mg/kg
Mus musculus [8] = experiment: Antitumor activity expressed as the no. of mice surviving >6 months was tested against fibrosarcoma at the dosage of 50 mg/kg (ip); format: functional
Outline: (§1)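 Fibrosarcoma was established by sc inoculation of 4 × 10⁶ cells in mice. On day 3 they received a single ip or sc injection of compound freshly suspended in 0.89% saline, with 5–10 mice per group. The count is of mice surviving 6 months or more after treatment, scored as tumor-free, with the percentage of the group also given.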

Mus musculus [9] = experiment: Antitumor activity expressed as the no. of mice surviving >6 months was tested against fibrosarcoma at the dosage of 5 mg/kg (ip); format: functional; outline: as §1
Mus musculus [10] = experiment: Antitumor activity expressed as %T/C was tested against fibrosarcoma at the dosage of 10 mg/Kg (sc); format: functional
Outline: (§2)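 Fibrosarcoma: 4 × 10⁶ cells were given sc to C₃H/He mice, 25–30 g. A single ip or sc dose in 0.89% saline followed on day three, with saline-injected controls. Mean life span of nonsurvivors excludes mice surviving 6 months or more, which were counted as tumour-free. T/C% is treated mean survival, excluding tumour-free survivors, divided by untreated mean life span ×100.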

Mus musculus [11] = experiment: Antitumor activity expressed as %T/C was tested against fibrosarcoma at the dosage of 25 mg/Kg (ip); format: functional; outline: as §2
Mus musculus [12] = experiment: Antitumor activity expressed as %T/C was tested against fibrosarcoma at the dosage of 25 mg/Kg (sc); format: functional; outline: as §2
Mus musculus [13] = experiment: Antitumor activity expressed as %T/C was tested against fibrosarcoma at the dosage of 5 mg/Kg (ip); format: functional; outline: as §2
Mus musculus [14] = experiment: Antitumor activity expressed as %T/C was tested against fibrosarcoma at the dosage of 5 mg/Kg (sc); format: functional; outline: as §2
Mus musculus [15] = experiment: Antitumor activity expressed as %T/C was tested against fibrosarcoma at the dosage of 50 mg/Kg (ip); format: functional; outline: as §2
Mus musculus [16] = experiment: Antitumor activity expressed as mean life span of nonsurvivors in days (T/C) was tested against Dalton's lymphoma at the dosage of 10 mg/kg (ip); 30/23; format: functional, organism-based; design: dose 10 mg/kg
Outline: (§3)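 Dalton's lymphoma: 2 × 10⁷ ascites cells were given ip to DbA mice, 18–20 g. A single ip dose in 0.89% saline followed on day two, with saline-injected controls. Mean life span was calculated excluding mice that survived 6 months or more. T/C% is the mean survival of treated mice, excluding tumour-free survivors, divided by the mean life span of untreated mice ×100.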

Mus musculus [17] = experiment: Antitumor activity expressed as mean life span of nonsurvivors in days (T/C) was tested against Dalton's lymphoma at the dosage of 25 mg/kg (ip); 38/23; format: functional, organism-based; design: dose 25 mg/kg; outline: as §3
Mus musculus [18] = experiment: Antitumor activity expressed as mean life span of nonsurvivors in days (T/C) was tested against Dalton's lymphoma at the dosage of 2 mg/kg (ip); 24/23; format: functional, organism-based; design: dose 2 mg/kg; outline: as §3
Mus musculus [19] = experiment: Antitumor activity expressed as mean life span of nonsurvivors in days (T/C) was tested against fibrosarcoma at the dosage of 10 mg/kg (ip); 35/27; format: functional, organism-based; design: dose 10 mg/kg; outline: as §2
Mus musculus [20] = experiment: Antitumor activity expressed as mean life span of nonsurvivors in days (T/C) was tested against fibrosarcoma at the dosage of 10 mg/kg (sc); 41/28; format: functional, organism-based; design: dose 10 mg/kg; outline: as §2
Mus musculus [21] = experiment: Antitumor activity expressed as mean life span of nonsurvivors in days (T/C) was tested against fibrosarcoma at the dosage of 25 mg/kg (ip); 33/25; format: functional, organism-based; design: dose 25 mg/kg; outline: as §2
Mus musculus [22] = experiment: Antitumor activity expressed as mean life span of nonsurvivors in days (T/C) was tested against fibrosarcoma at the dosage of 25 mg/kg (sc); 39/29; format: functional, organism-based; design: dose 25 mg/kg; outline: as §2
Mus musculus [23] = experiment: Antitumor activity expressed as mean life span of nonsurvivors in days (T/C) was tested against fibrosarcoma at the dosage of 50 mg/kg (ip); 37/28; format: functional, organism-based; design: dose 50 mg/kg; outline: as §2
Mus musculus [24] = experiment: Antitumor activity expressed as mean life span of nonsurvivors in days (T/C) was tested against fibrosarcoma at the dosage of 5 mg/kg (ip); 34/26; format: functional, organism-based; design: dose 5 mg/kg; outline: as §2
Mus musculus [25] = experiment: Antitumor activity expressed as %T/C was tested against Dalton's lymphoma at the dosage of 10 mg/Kg (ip); format: functional; outline: as §3
Mus musculus [26] = experiment: Antitumor activity expressed as %T/C was tested against Dalton's lymphoma at the dosage of 2 mg/Kg (ip); format: functional; outline: as §3
Mus musculus [27] = experiment: Antitumor activity expressed as %T/C was tested against Dalton's lymphoma at the dosage of 25 mg/Kg (ip); format: functional; outline: as §3
Mus musculus [28] = experiment: Antitumor activity expressed as %T/C was tested against fibrosarcoma at the dosage of 10 mg/Kg (ip); format: functional; outline: as §2
Mus musculus [29] = experiment: Antitumor activity expressed as the no. of mice surviving >6 months was tested against fibrosarcoma at the dosage of 25 mg/kg (ip); format: functional; outline: as §1
Mus musculus [30] = experiment: Antitumor activity expressed as mean life span of nonsurvivors in days (T/C) was tested against fibrosarcoma at the dosage of 5 mg/kg (sc); 30/27; format: functional, organism-based; design: dose 5 mg/kg; outline: as §2
Mus musculus [31] = experiment: Antitumor activity against Dalton's lymphoma infected mice at the dosage of 10 mg/kg (ip) and expressed as no. of mice injected; T/C= 5/5; format: functional
Mus musculus [32] = experiment: Antitumor activity against Dalton's lymphoma infected mice at the dosage of 25 mg/kg (ip) and expressed as no. of mice injected; T/C= 5/5; format: functional
Mus musculus [33] = experiment: Antitumor activity against Dalton's lymphoma infected mice at the dosage of 2 mg/kg (ip) and expressed as no. of mice injected; T/C= 5/5; format: functional
Mus musculus [34] = experiment: Antitumor activity expressed as average body weight change was tested against fibrosarcoma at the dosage of 5 mg/kg (ip); format: functional, organism-based; design: dose 5 mg/kg
Outline: (§4)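 Fibrosarcoma-bearing C₃H/He mice (4 × 10⁶ cells sc) received a single ip or sc dose in 0.89% saline on day three after transplant; controls received saline. The day of injection was taken as day zero. Mice were weighed on alternate days up to 4 weeks. Values are average % weight change from the day of treatment to day 21.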

Mus musculus [35] = experiment: Antitumor activity expressed as average body weight change was tested against fibrosarcoma at the dosage of 5 mg/kg (sc); format: functional; outline: as §4
Mus musculus [36] = experiment: Antitumor activity expressed as average body weight change was tested against fibrosarcoma at the dosage of 10 mg/kg (ip); format: functional, organism-based; design: dose 10 mg/kg; outline: as §4
Mus musculus [37] = experiment: Antitumor activity expressed as average body weight change was tested against fibrosarcoma at the dosage of 10 mg/kg (sc); format: functional; outline: as §4
Mus musculus [38] = experiment: Antitumor activity expressed as average body weight change was tested against fibrosarcoma at the dosage of 25 mg/kg (ip); format: functional, organism-based; design: dose 25 mg/kg; outline: as §4
Mus musculus [39] = experiment: Antitumor activity expressed as average body weight change was tested against fibrosarcoma at the dosage of 25 mg/kg (sc); format: functional; outline: as §4
Mus musculus [40] = experiment: Antitumor activity expressed as average body weight change was tested against fibrosarcoma at the dosage of 50 mg/kg (ip); format: functional, organism-based; design: dose 50 mg/kg; outline: as §4

Copper(II) Complex
T/C (Mus musculus [1]): 8 | T/C (Mus musculus [2]): 8 | T/C (Mus musculus [3]): 7 | T/C (Mus musculus [4]): 8 | T/C (Mus musculus [5]): 10 | T/C (Mus musculus [6]): 8 | T/C (Mus musculus [7]): 6 | No. of mice surviving >6 months (Mus musculus [8]): 4 | No. of mice surviving >6 months (Mus musculus [9]): 2 | T/C (Mus musculus [10]): 146% | T/C (Mus musculus [11]): 132% | T/C (Mus musculus [12]): 135% | T/C (Mus musculus [13]): 131% | T/C (Mus musculus [14]): 111% | T/C (Mus musculus [15]): 132% | T/C (Mus musculus [16]): 30 days | T/C (Mus musculus [17]): 38 days | T/C (Mus musculus [18]): 24 days | T/C (Mus musculus [19]): 35 days | T/C (Mus musculus [20]): 41 days | T/C (Mus musculus [21]): 33 days | T/C (Mus musculus [22]): 39 days | T/C (Mus musculus [23]): 37 days | T/C (Mus musculus [24]): 34 days | T/C (Mus musculus [25]): 130% | T/C (Mus musculus [26]): 104% | T/C (Mus musculus [27]): 165% | T/C (Mus musculus [28]): 130% | No. of mice surviving >6 months (Mus musculus [29]): 3 and 6 | T/C (Mus musculus [30]): 30 days | T/C (Mus musculus [31]): 5 | T/C (Mus musculus [32]): 5 | T/C (Mus musculus [33]): 5 | Average body weight change (Mus musculus [34]): 15.5% | Average body weight change (Mus musculus [35]): 19.4% | Average body weight change (Mus musculus [36]): 18.3% | Average body weight change (Mus musculus [37]): 5.86% | Average body weight change (Mus musculus [38]): 12% | Average body weight change (Mus musculus [39]): 5.51% | Average body weight change (Mus musculus [40]): 8.51%
